Experimental data published in ChEMBL document CHEMBL1123825, “Synthesis and activity profiles of new dermorphin-(1-4) peptide analogues” (J Med Chem, 1987).
Non-standard residues stand in square brackets, D forms with d. Residues, ends and D or L forms follow the SMILES beside them. ξ: configuration not given here. Met(O) = CS(=O)CC[C@H](N)C(=O)O; ξA = CC(N)C(=O)O; Sar = CNCC(=O)O

Key:
[1] = test system: Mus musculus; assay: The compound was evaluated for the analgesic activity by tail-flick test after icv administration of compound in mouse; value ranges from […]-[…]; assay type: functional
[2] = test system: Mus musculus; assay: The compound was evaluated for the analgesic activity by tail-flick test after subcutaneous administration of compound in mouse; value ranges from 0.48-1.51; assay type: functional; conditions: sc
[3] = test system: Mus musculus; assay: Relative potency was determined for the compound with respect to morphine activity (1) after icv administration; assay type: functional
[4] = test system: Mus musculus; assay: Relative potency was determined for the compound with respect to morphine activity (1) after subcutaneous administration; assay type: functional
[5] = molecular target: Kappa-type opioid receptor (Cavia porcellus, UniProt P41144); assay: Evaluated for the inhibition of [3H]EKC binding to Opioid receptor kappa 1 of guinea pig brain
[6] = molecular target: Mu-type opioid receptor (Cavia porcellus, UniProt P97266); assay: Evaluated for the inhibition of [3H]DAGO binding to mu-receptor of guinea pig brain
How it was run: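 Male guinea pig brain minus cerebellum, homogenized in 50 mM Tris (pH 7.4), preincubated 37 °C for 45 min; 18 mg tissue per tube. [3H]DAGO 0.6 nM, 40 min at 25 °C, then GF/B filtration. Nonspecific binding defined with […] bremazocine. Six or more concentrations, each in triplicate; IC50 by probit analysis.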

[7] = molecular target: Mu-type opioid receptor (Cavia porcellus) (UniProt P97266); assay: Relative potency with respect to morphine was evaluated for mu-receptor of guinea pig brain
[8] = test system: Mus musculus; assay: The compound was evaluated for the analgesic activity by tail-flick test after icv administration of compound in mouse; value ranges from 0.51-9.7; assay type: functional
[9] = test system: Mus musculus; assay: The compound was evaluated for the analgesic activity by tail-flick test after subcutaneous administration of compound in mouse; value ranges from 0.31-1.09; assay type: functional; conditions: sc
[10] = test system: Mus musculus; assay: The compound was evaluated for the analgesic activity by tail-flick test after icv administration of compound in mouse; value ranges from 11.8-23; assay type: functional
[11] = test system: Mus musculus; assay: The compound was evaluated for the analgesic activity by tail-flick test after subcutaneous administration of compound in mouse; value ranges from 1.40-4.89; assay type: functional; conditions: sc
[12] = test system: Mus musculus; assay: The compound was evaluated for the analgesic activity by tail-flick test after icv administration of compound in mouse; value ranges from 1.35-3.36; assay type: functional
[13] = test system: Mus musculus; assay: The compound was evaluated for the analgesic activity by tail-flick test after subcutaneous administration of compound in mouse; value ranges from 0.54-0.83; assay type: functional; conditions: sc
[14] = test system: Mus musculus; assay: The compound was evaluated for the analgesic activity by tail-flick test after icv administration of compound in mouse; value ranges from 12.6-41.7; assay type: functional
[15] = test system: Mus musculus; assay: The compound was evaluated for the analgesic activity by tail-flick test after subcutaneous administration in mouse; value ranges from 2.69-17.0; assay type: functional; conditions: sc
[16] = test system: Mus musculus; assay: The compound was evaluated for the analgesic activity by tail-flick test after subcutaneous administration of compound in mouse; value ranges from 2.60-17.0; assay type: functional; conditions: sc
[17] = test system: Mus musculus; assay: The compound was evaluated for the analgesic activity by tail-flick test after icv administration of compound in mouse; value ranges from 5.5-16.3; assay type: functional
[18] = test system: Mus musculus; assay: The compound was evaluated for the analgesic activity by tail-flick test after icv administration of compound in mouse; value ranges from 2.8-12.6; assay type: functional
[19] = test system: Mus musculus; assay: The compound was evaluated for the analgesic activity by tail-flick test after subcutaneous administration of compound in mouse; value ranges from 0.28-0.80; assay type: functional; conditions: sc
[20] = test system: Mus musculus; assay: The compound was evaluated for the analgesic activity by tail-flick test after icv administration of compound in mouse; value ranges from 34-72; assay type: functional
[21] = test system: Mus musculus; assay: The compound was evaluated for the analgesic activity by tail-flick test after subcutaneous administration of compound in mouse; value ranges from 2.51-17.4; assay type: functional; conditions: sc
[22] = test system: Mus musculus; assay: The compound was evaluated for the analgesic activity by tail-flick test after subcutaneous administration of compound in mouse; value ranges from 2.92-8.75; assay type: functional; conditions: sc
[23] = test system: Mus musculus; assay: The compound was evaluated for the analgesic activity by tail-flick test after icv administration of compound in mouse; value ranges from 31-85; assay type: functional
[24] = test system: Mus musculus; assay: The compound was evaluated for the analgesic activity by tail-flick test after subcutaneous administration of compound in mouse; value ranges from 2.64-10.0; assay type: functional; conditions: sc
[25] = test system: Mus musculus; assay: The compound was evaluated for the analgesic activity by tail-flick test after icv administration of compound in mouse; value ranges from 27-40.8; assay type: functional
[26] = test system: Mus musculus; assay: The compound was evaluated for the analgesic activity by tail-flick test after icv administration of compound in mouse; value ranges from 6.1-11.4; assay type: functional
[27] = test system: Mus musculus; assay: The compound was evaluated for the analgesic activity by tail-flick test after subcutaneous administration of compound in mouse; value ranges from 0.21-1.06; assay type: functional; conditions: sc
[28] = test system: Mus musculus; assay: The compound was evaluated for the analgesic activity by tail-flick test after subcutaneous administration of compound in mouse; value ranges from 3.48-14.95; assay type: functional; conditions: sc
[29] = test system: Mus musculus; assay: The compound was evaluated for the analgesic activity by tail-flick test after icv administration of compound in mouse; value ranges from 14.8-58; assay type: functional
[30] = test system: Mus musculus; assay: The compound was evaluated for the analgesic activity by tail-flick test after icv administration of compound in mouse; value ranges from 46.4-120; assay type: functional
[31] = test system: Mus musculus; assay: The compound was evaluated for the analgesic activity by tail-flick test after subcutaneous administration of compound in mouse; value ranges from 26.7-99.1; assay type: functional; conditions: sc
[32] = test system: Mus musculus; assay: The compound was evaluated for the analgesic activity by tail-flick test after icv administration of compound in mouse; value ranges from 6.6-27.1; assay type: functional
How it was run: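 Swiss-Webster mice (23-25 g), tail immersed in 55 °C water, reaction time read before and at various times after icv dosing in saline (4 µL); 10 s cutoff. % analgesia = [(T − T0)/(10 − T0)] × 100. At least four doses, at least eight mice per dose; ED50 estimated at time of peak activity. Opioid specificity checked by naloxone pretreatment (0.5-1 mg/kg sc).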

[33] = test system: Mus musculus; assay: The compound was evaluated for the analgesic activity by tail-flick test after icv administration of compound in mouse; value ranges from 2550-4200; assay type: functional
[34] = organism: Mus musculus; assay: animal or person; conditions: Tail, sc

Sequence of Mu-type opioid receptor (Cavia porcellus) (P97266 whole entry): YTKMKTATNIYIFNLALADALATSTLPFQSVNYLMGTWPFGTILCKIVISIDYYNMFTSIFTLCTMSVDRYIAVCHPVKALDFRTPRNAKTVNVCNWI
Sequence of Mu-type opioid receptor (P97266 whole entry): as above
Sequence of Kappa-type opioid receptor (P41144 whole entry): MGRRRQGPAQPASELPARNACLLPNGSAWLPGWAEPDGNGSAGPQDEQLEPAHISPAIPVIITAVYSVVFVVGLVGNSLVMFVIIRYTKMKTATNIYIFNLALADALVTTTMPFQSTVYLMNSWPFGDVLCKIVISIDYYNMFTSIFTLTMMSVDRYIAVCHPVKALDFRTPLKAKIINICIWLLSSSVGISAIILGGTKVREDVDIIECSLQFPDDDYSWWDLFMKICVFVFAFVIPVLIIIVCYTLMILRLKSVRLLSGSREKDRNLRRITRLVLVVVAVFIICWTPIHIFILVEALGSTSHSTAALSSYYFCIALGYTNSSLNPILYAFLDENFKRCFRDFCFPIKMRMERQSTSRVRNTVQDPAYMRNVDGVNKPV

Structure (SMILES) | Relative potency [3] | Relative potency [4] | IC50 [5] [nM] | IC50 [6] [nM] | Relative potency [7] | other results
COC(=O)CN(C)C(=O)[C@H](Cc1ccccc1)NC(=O)[C@H](CC[S+](C)[O-])NC(=O)[C@H](Cc1ccc(O)cc1)N=C(N)N (stereo not given in full) | 81 | 14.4 | > 10000 | 23 | 0.17 | ED50 [1]: 38.1 pmol/mouse; ED50 [2]: 0.75 µmol/kg
C[S+]([O-])CC[C@H](NC(=O)[C@H](Cc1ccc(O)cc1)N=C(N)N)C(=O)N[C@@H](Cc1ccccc1)C(=O)NCC(N)=O (stereo not given in full) | – | – | > 10000 | 5 | – | ED50 [8]: 2 pmol/mouse; ED50 [9]: 0.53 µmol/kg
COC(=O)CNC(=O)[C@H](Cc1ccccc1)NC(=O)[C@H](CC[S+](C)[O-])NC(=O)[C@H](Cc1ccc(O)cc1)N=C(N)N (stereo not given in full) | – | – | > 10000 | 23.5 | – | ED50 [10]: 15.5 pmol/mouse; ED50 [11]: 2.39 µmol/kg
C[C@H](NC(=O)[C@@H](N)Cc1ccc(O)cc1)C(=O)N[C@@H](Cc1ccccc1)C(=O)NCC(N)=O (H-YAFG-NH2) | – | – | – | – | 0.11 | –
C[S+]([O-])CC[C@H](NC(=O)[C@@H](N)Cc1ccc(O)cc1)C(=O)N[C@@H](Cc1ccccc1)C(=O)NCC(N)=O (stereo not given in full) (H-Y[Met(O)]FG-NH2) | – | – | > 10000 | 6.3 | – | ED50 [12]: 2.01 pmol/mouse; ED50 [13]: 0.66 µmol/kg
C[S+]([O-])CC[C@H](NC(=O)[C@@H](N)Cc1ccc(O)cc1)C(=O)N[C@@H](Cc1ccccc1)C(=O)NCC(=O)O (stereo not given in full) (H-Y[Met(O)]FG-OH) | – | – | > 10000 | 61 | – | ED50 [14]: 20.5 pmol/mouse; ED50 [15]: 4.64 µmol/kg
COC(=O)CNC(=O)[C@H](Cc1ccccc1)NC(=O)[C@H](CC[S+](C)[O-])NC(=O)[C@@H](N)Cc1ccc(O)cc1 (stereo not given in full) (H-Y[Met(O)]FG-OMe) | – | – | > 10000 | 5 | – | ED50 [16]: 4.21 µmol/kg; ED50 [17]: 10 pmol/mouse
CN(CC(N)=O)C(=O)[C@H](Cc1ccccc1)NC(=O)[C@H](CC[S+](C)[O-])NC(=O)[C@@H](N)Cc1ccc(O)cc1 (stereo not given in full) (H-Y[Met(O)]F[Sar]-NH2) | 561 | 22.5 | > 10000 | 6 | 0.67 | ED50 [18]: 5.5 pmol/mouse; ED50 [19]: 0.48 µmol/kg
CN(CC(=O)O)C(=O)[C@H](Cc1ccccc1)NC(=O)[C@H](CC[S+](C)[O-])NC(=O)[C@@H](N)Cc1ccc(O)cc1 (stereo not given in full) (H-Y[Met(O)]F[Sar]-OH) | 67 | 2.3 | > 10000 | 77 | 0.05 | ED50 [20]: 45.8 pmol/mouse; ED50 [21]: 4.63 µmol/kg
COC(=O)CN(C)C(=O)[C@H](Cc1ccccc1)NC(=O)[C@H](CC[S+](C)[O-])NC(=O)[C@@H](N)Cc1ccc(O)cc1 (stereo not given in full) (H-Y[Met(O)]F[Sar]-OMe) | 64 | 2.7 | > 10000 | 6 | 0.67 | ED50 [22]: 4.05 µmol/kg; ED50 [23]: 47.9 pmol/mouse
CC(NC(=O)[C@H](Cc1ccccc1)NC(=O)[C@H](CC[S+](C)[O-])NC(=O)[C@@H](N)Cc1ccc(O)cc1)C(N)=O (stereo not given in full) (H-Y[Met(O)]F[ξA]-NH2) | 93 | 2.5 | > 10000 | 17 | 0.24 | ED50 [24]: 4.38 µmol/kg; ED50 [25]: 33 pmol/mouse
CC(NC(=O)[C@H](Cc1ccccc1)NC(=O)[C@H](CC[S+](C)[O-])NC(=O)[C@@H](N)Cc1ccc(O)cc1)C(=O)O (stereo not given in full) (H-Y[Met(O)]F[ξA]-OH) | – | – | > 10000 | 120 | – | ED50 [26]: 8.4 pmol/mouse; ED50 [27]: 0.36 µmol/kg
COC(=O)C(C)NC(=O)[C@H](Cc1ccccc1)NC(=O)[C@H](CC[S+](C)[O-])NC(=O)[C@@H](N)Cc1ccc(O)cc1 (stereo not given in full) (H-Y[Met(O)]F[ξA]-OMe) | – | – | > 10000 | 9 | – | ED50 [28]: 5.16 µmol/kg; ED50 [29]: 18.2 pmol/mouse
C[C@@H](NC(=O)[C@@H](N)Cc1ccc(O)cc1)C(=O)N[C@@H](Cc1ccccc1)C(=O)NCC(N)=O (H-Y[dA]FG-NH2) [listing 1 of 2 here] | – | – | > 10000 | 36.7 | – | –
C[C@@H](NC(=O)[C@@H](N)Cc1ccc(O)cc1)C(=O)N[C@@H](Cc1ccccc1)C(=O)NCC(N)=O (H-Y[dA]FG-NH2) [listing 2 of 2 here] | 45 | 0.2 | – | – | – | ED50 [30]: 68.8 pmol/mouse; ED50 [31]: 60.3 µmol/kg
C[C@@H](NC(=O)[C@@H](N)Cc1ccc(O)cc1)C(=O)N[C@@H](Cc1ccccc1)C(=O)NCC(=O)N[C@@H](Cc1ccc(O)cc1)C(=O)N1CCC[C@H]1C(=O)N[C@@H](CO)C(N)=O [DERMORPHIN] | – | – | > 10000 | 5.7 | – | ED50 [32]: 11.4 pmol/mouse
CN1CC[C@]23c4c5ccc(O)c4O[C@H]2[C@@H](O)C=C[C@H]3[C@H]1C5 [MORPHINE] | – | – | – | – | – | ED50 [33]: 3090 pmol/mouse; ED50 [34]: 10.8 µmol/kg
